From ChEMBL document CHEMBL1135652, “Novel soluble cationic trans-diaminedichloroplatinum(II) complexes that are active against cisplatin resistant ovarian cancer cell lines” (J Med Chem, 2002) come the findings set out here.

“And” between values parts separate entries of the source, which are not always exact repeats. Identical values can stand only once.

In assay [1] the test system is 41M. In words: cytotoxicity against 41McisR cells incubated for 24 hr in MTT assay. In kind it is functional, cell-based, Homo sapiens. The method in brief:
(§1)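 Cisplatin-sensitive/resistant ovarian cancer line pairs; platinum complexes dissolved in 10 mM NaClO4 in water (1 mg/mL stock, fresh), added to cultures at final 0–200 μM for 24 h. Survival by MTT, absorbance at 520 nm; IC50 (concentration giving 50% cell killing) taken from % survival vs concentration curves. Quadruplicate experiments.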
In general terms: Formazan colour is commonly taken as a measure of viable cells.

Assay [2] relates to CH1. In words: cytotoxicity against CH1 cells incubated for 24 hr in MTT assay. In kind it is functional, cell-based, Homo sapiens. The method in brief: as §1
For assay [3], the system named is CH1. In words: cytotoxicity against CH1cisR cells incubated for 24 hr in MTT assay. In kind it is functional, cell-based, Homo sapiens. The method in brief: as §1
For assay [4], the system named is A2780cisR. In words: cytotoxicity against A2780cisR cells incubated for 24 hr in MTT assay. It is filed as functional, cell-based, Homo sapiens. The method in brief:
as §1

The subject of assay [5] is A2780. Kind of assay: cytotoxicity against A2780 cells incubated for 24 hr in MTT assay. In kind it is functional, cell-based, Homo sapiens. The method in brief:
as §1

Assay [6] has as its system 41M. Kind of assay: cytotoxicity against 41M cells incubated for 24 hr in MTT assay. It is filed as functional, cell-based, Homo sapiens. The method in brief:
as §1

Assay [7] in a line: Resistant factor was measured as IC50 41M/ IC50 41McisR. It is filed as functional.
Assay [8] in a line: Resistant factor was measured as IC50 CH1/ IC50 CH1cisR. It is filed as functional.
For assay [9], the system named is A2780cisR. In words: Resistant factor was measured as […]. In kind it is functional, cell-based.

What is called IC50 is the concentration at which inhibition is half-maximal. A lower IC50 goes with greater potency. On to CISPLATIN [listing 1 of 2 here], for which the IC50 in [1] came to 107 µM; in assay [2], 6 µM; in [3], 23 µM; in assay [4] it was 38 µM; in assay [5], 2.2 µM; in assay [6], 26 µM.

In the case of CISPLATIN [listing 2 of 2 here], the values for the RF in assay [7], in [8] and in [9] were 4.1, 3.8 and 17.3, respectively.

As for TRANSPLATIN, the IC50 in assay [1], in assay [2], in assay [3], in assay [4], in assay [5] and in [6] was greater than 200 µM throughout.

On to “trans-ptcl2(IPA)(pz) [listing 1 of 2 here]”, for which the half-inhibitory concentration (IC50) in [1] came to 122 µM; in assay [2], 10 µM; in assay [3] it was 50 µM; in [4], 30 µM; in [5], 14 µM; in [6] it was 38 µM.

For the substance “trans-ptcl2(IPA)(pz) [listing 2 of 2 here]”, the RF in [7] stood at 3.2; in assay [8], 5; in [9] it was 2.1.

On to “trans-ptcl2(NH3)(pz) [listing 1 of 2 here]”, for which the IC50 in assay [1] was 155 µM and 112 µM; in assay [2], 12 µM and 28 µM; in assay [3], 34 µM and 56 µM; in [4] it was 44 µM and 25 µM; in assay [5] it was 5 µM and 10 µM; in assay [6], 52 µM and 46 µM.

With “trans-ptcl2(NH3)(pz) [listing 2 of 2 here]”, the RF in assay [7] is 3 and 2.4; in assay [8], 2.8 and 2.

Turning to “trans-ptcl2(n-butyl amine)(pz) [listing 1 of 2 here]”, the IC50 is 48 µM in assay [1]; 17 µM in assay [2]; 19 µM in assay [3]; 28 µM in assay [4]; 16 µM in [5]; 32 µM in [6].

On to “trans-ptcl2(n-butyl amine)(pz) [listing 2 of 2 here]”, for which the RF in assay [7] was determined as 1.5; in [8], 1.1; in assay [9], 1.8.

For “trans-ptcl2(picoline)(pz) [listing 1 of 2 here]”, the IC50 in assay [1] worked out at 147 µM; in [2], 16 µM; in assay [3], 42 µM; in [4], 24 µM; in [5], 10 µM; in [6], 45 µM.

On to “trans-ptcl2(picoline)(pz) [listing 2 of 2 here]”, for which the figures for the RF in [7], in [8] and in [9] were 3.3, 2.6 and 2.4, respectively.

With “trans-ptcl2(pip)(pz) [listing 1 of 2 here]”, the IC50 in assay [1] amounted to 118 µM; in assay [2] it was 22 µM; in assay [3], 85 µM; in [4], 64 µM; in assay [5], 18 µM; in assay [6], 37 µM.

As to “trans-ptcl2(pip)(pz) [listing 2 of 2 here]”, the RF in assay [7] was 3.2; in assay [8], 3.9; in assay [9] it was 3.6.
